Assay results from ChEMBL document CHEMBL1122172, “Syntheses and diuretic activity of 1,2-dihydro-2-(3-pyridyl)-3H-pyrido[2,3-d]pyrimidin-4-one and related compounds” (1982).
“And” between values parts separate entries of the source, which are not always exact repeats. Identical values can stand only once.

Legend:
Format in all cases: functional, Urine
Rattus norvegicus [1] = assay: Total Cl- milliequivalents excretion in diuretic test at the dose of 25 mg/kg
Outline: (§1)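 Male Sprague–Dawley rats (195–225 g) were fasted and deprived of water for 18 h. The compound was given orally, dissolved in 25 mL/kg saline; controls got saline alone. Groups of eight were housed as pairs in metabolism cages. Urine volume was read at 2 and 5 h, with total Na+, Cl− and K+ mequiv excreted. Values are mean ± SEM, N = 8.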

Rattus norvegicus [2] = assay: Diuretic activity by measuring the urinary output at the dose of 25 mg/kg; outline: as §1
Rattus norvegicus [3] = assay: Total Na+ milliequivalents excretion in diuretic test at the dose of 75 mg/kg; conditions: 75 mg/kg
Rattus norvegicus [4] = assay: Total K+ milliequivalents excretion in diuretic test at the dose of 25 mg/kg; outline: as §1
Rattus norvegicus [5] = assay: Total Cl- milliequivalents excretion in diuretic test at the dose of 75 mg/kg
Rattus norvegicus [6] = assay: Total Na+ milliequivalents excretion in diuretic test at the dose of 25 mg/kg; outline: as §1
Rattus norvegicus [7] = assay: Diuretic activity by measuring the urinary output at the dose of 75 mg/kg
Outline: (§2)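 Groups of eight male Sprague–Dawley-derived rats, fasted 18 h with water ad libitum, received oral doses by dosing needle in 5% acacia–isotonic saline; the vehicle served as control. Rats were placed in metabolism cages with no food or water, and urine was collected for 5 h. Bladders were then emptied by pulling at the tail base (modified Lipschitz method).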

Rattus norvegicus [8] = assay: Total Na+ milliequivalents excretion in diuretic test at the dose of 150 mg/kg
Rattus norvegicus [9] = assay: Total K+ milliequivalents excretion in diuretic test at the dose of 150 mg/kg
Rattus norvegicus [10] = assay: Total Cl- milliequivalents excretion in diuretic test at the dose of 150 mg/kg
Rattus norvegicus [11] = assay: Diuretic activity by measuring the urinary output at the dose of 150 mg/kg; outline: as §2
Rattus norvegicus [12] = assay: Diuretic activity by measuring the urinary output at the dose of 400 mg/kg; outline: as §2
Rattus norvegicus [13] = assay: Diuretic activity by measuring the urinary output at the dose of 100 mg/kg; outline: as §2
Rattus norvegicus [14] = assay: Diuretic activity by measuring the urinary output at the dose of 50 mg/kg; outline: as §2
Rattus norvegicus [15] = assay: Total Cl- milliequivalents excretion in diuretic test at the dose of 50 mg/kg
Rattus norvegicus [16] = assay: Total Cl- milliequivalents excretion in diuretic test at the dose of 12 mg/kg; outline: as §1
Rattus norvegicus [17] = assay: Total Na+ milliequivalents excretion in diuretic test at the dose of 1 mg/kg; outline: as §1
Rattus norvegicus [18] = assay: Diuretic activity by measuring the urinary output after 2 hr at the dose of 12 mg/kg; outline: as §1
Rattus norvegicus [19] = assay: Total Na+ milliequivalents excretion in diuretic test at the dose of 9 mg/kg
Outline: (§3)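 Oral dosing was in 25 mL/kg saline to male Sprague–Dawley rats (195–225 g) after 18 h without food or water, with saline-only controls. Groups of eight were kept two per metabolism cage. Urinary Na+, Cl− and K+ were reported as total mequiv excreted, with electrolyte analysis done externally. Values are mean ± SEM of two rats per cage, N = 8.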

Rattus norvegicus [20] = assay: Diuretic activity by measuring the urinary output after 2 hr at the dose of 9 mg/kg
Outline: (§4)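 Male Sprague–Dawley rats (195–225 g) were fasted and deprived of water for 18 h, then dosed orally with compound dissolved in 25 mL/kg saline. Controls got 25 mL/kg saline alone. Groups of eight were used, housed two rats per metabolism cage right after dosing. Urine volume was collected at 2 h and 5 h after dosing. Values are mean ± SEM per cage pair, N = 8.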

Rattus norvegicus [21] = assay: Total Na+ milliequivalents excretion in diuretic test at the dose of 12 mg/kg; outline: as §1
Rattus norvegicus [22] = assay: Diuretic activity by measuring the urinary output after 2 hr at the dose of 3 mg/kg; outline: as §4
Rattus norvegicus [23] = assay: Diuretic activity by measuring the urinary output after 5 hr at the dose of 12 mg/kg; outline: as §1
Rattus norvegicus [24] = assay: Total Cl- milliequivalents excretion in diuretic test at the dose of 1 mg/kg; outline: as §1
Rattus norvegicus [25] = assay: Total K+ milliequivalents excretion in diuretic test at the dose of 3 mg/kg; outline: as §3
Rattus norvegicus [26] = assay: Total K+ milliequivalents excretion in diuretic test at the dose of 27 mg/kg; outline: as §3
Rattus norvegicus [27] = assay: Diuretic activity by measuring the urinary output after 2 hr at the dose of 27 mg/kg; outline: as §4
Rattus norvegicus [28] = assay: Total K+ milliequivalents excretion in diuretic test at the dose of 9 mg/kg; outline: as §3
Rattus norvegicus [29] = assay: Diuretic activity by measuring the urinary output after 5 hr at the dose of 9 mg/kg; outline: as §4
Rattus norvegicus [30] = assay: Total Cl- milliequivalents excretion in diuretic test at the dose of 9 mg/kg; outline: as §3
Rattus norvegicus [31] = assay: Diuretic activity by measuring the urinary output after 5 hr at the dose of 27 mg/kg; outline: as §4
Rattus norvegicus [32] = assay: Total Na+ milliequivalents excretion in diuretic test at the dose of 27 mg/kg; outline: as §3
Rattus norvegicus [33] = assay: Total Na+ milliequivalents excretion in diuretic test at the dose of 3 mg/kg; outline: as §3
Rattus norvegicus [34] = assay: Total Cl-mequiv excretion in diuretic test at the dose of 3 mg/kg; outline: as §1
Rattus norvegicus [35] = assay: Diuretic activity by measuring the urinary output after 5 hr at the dose of 3 mg/kg; outline: as §4
Rattus norvegicus [36] = assay: Total K+ milliequivalents excretion in diuretic test at the dose of 12 mg/kg; outline: as §1
Rattus norvegicus [37] = assay: Diuretic activity by measuring the urinary output after 2 hr at the dose of 1 mg/kg; outline: as §1
Rattus norvegicus [38] = assay: Total Cl- milliequivalents excretion in diuretic test at the dose of 27 mg/kg; outline: as §3
Rattus norvegicus [39] = assay: Total K+ milliequivalents excretion in diuretic test at the dose of 1 mg/kg; outline: as §1
Rattus norvegicus [40] = assay: Diuretic activity by measuring the urinary output after 2 hr at the dose of 25 mg/kg; outline: as §4
Rattus norvegicus [41] = assay: Total Na+ milliequivalents excretion in diuretic test at the dose of 81 mg/kg; outline: as §3
Rattus norvegicus [42] = assay: Diuretic activity by measuring the urinary output after 5 hr at the dose of 81 mg/kg; outline: as §4
Rattus norvegicus [43] = assay: Diuretic activity by measuring the urinary output after 2 hr at the dose of 81 mg/kg; outline: as §4
Rattus norvegicus [44] = assay: Diuretic activity by measuring the urinary output after 5 hr at the dose of 25 mg/kg; outline: as §4
Rattus norvegicus [45] = assay: Total Cl- milliequivalents excretion in diuretic test at the dose of 81 mg/kg; outline: as §3
Rattus norvegicus [46] = assay: Total Cl- milliequivalents excretion in diuretic test at the dose of 3 mg/kg; outline: as §3
Rattus norvegicus [47] = assay: Total K+ milliequivalents excretion in diuretic test at the dose of 81 mg/kg; outline: as §3

O=C1NC(c2ccc(C(F)(F)F)cc2)Nc2ncccc21 (centres undefined)
Excretion (Rattus norvegicus [1]): 1.4 m equiv | Control (Rattus norvegicus [2]): 106% | Excretion (Rattus norvegicus [3]): 1.2 m equiv and 0.4 m equiv | Excretion (Rattus norvegicus [4]): 0.4 m equiv | Excretion (Rattus norvegicus [5]): 1.3 m equiv | Excretion (Rattus norvegicus [6]): 1.3 m equiv | Control (Rattus norvegicus [7]): 98%

CN(C)C(=O)C1(C)NC(=O)c2ccccc2N1 (centres undefined)
Excretion (Rattus norvegicus [8]): 1.1 m equiv | Excretion (Rattus norvegicus [9]): 0.4 m equiv | Excretion (Rattus norvegicus [10]): 1.4 m equiv | Control (Rattus norvegicus [11]): 100%

O=C1NC(c2ccco2)Nc2ncccc21 (centres undefined)
Control (Rattus norvegicus [2]): 121% | Control (Rattus norvegicus [12]): 193% | Control (Rattus norvegicus [13]): 194%

COC(OC)C1(C)NC(=O)c2ccccc2N1 (centres undefined)
Excretion (Rattus norvegicus [1]): 1.2 m equiv | Control (Rattus norvegicus [2]): 118% | Excretion (Rattus norvegicus [4]): 0.4 m equiv | Excretion (Rattus norvegicus [6]): 1.2 m equiv

O=C1NC(c2cccnc2)Nc2[nH]cnc21 (centres undefined)
Excretion (Rattus norvegicus [1]): 1.3 m equiv | Control (Rattus norvegicus [2]): 138% | Excretion (Rattus norvegicus [4]): 0.6 m equiv | Excretion (Rattus norvegicus [6]): 1.4 m equiv

Cn1cccc1C1NC(=O)c2cccnc2N1 (centres undefined)
Excretion (Rattus norvegicus [1]): 1.4 m equiv | Control (Rattus norvegicus [2]): 124% | Control (Rattus norvegicus [14]): 113% | Excretion (Rattus norvegicus [4]): 0.3 m equiv | Excretion (Rattus norvegicus [15]): 1 m equiv | Excretion (Rattus norvegicus [6]): 1.5 m equiv

NS(=O)(=O)c1cc2c(cc1Cl)NCNS2(=O)=O [HYDROCHLOROTHIAZIDE]
Excretion (Rattus norvegicus [16]): 2.8 m equiv | Excretion (Rattus norvegicus [17]): 2 m equiv | Excretion (Rattus norvegicus [18]): 7.9 mL | Excretion (Rattus norvegicus [19]): 2.2 m equiv | Control (Rattus norvegicus [2]): 201% | Excretion (Rattus norvegicus [20]): 7.5 mL | Excretion (Rattus norvegicus [21]): 2.5 m equiv | Excretion (Rattus norvegicus [22]): 8.1 mL | Excretion (Rattus norvegicus [23]): 16 mL and 13.9 mL | Excretion (Rattus norvegicus [24]): 2.5 m equiv | Excretion (Rattus norvegicus [25]): 0.6 m equiv | Excretion (Rattus norvegicus [26]): 0.8 m equiv | Excretion (Rattus norvegicus [27]): 8.4 mL | Excretion (Rattus norvegicus [28]): 0.6 m equiv | Excretion (Rattus norvegicus [29]): 14.6 mL | Excretion (Rattus norvegicus [30]): 2.7 m equiv | Excretion (Rattus norvegicus [31]): 15.1 mL | Excretion (Rattus norvegicus [32]): 2.5 m equiv | Excretion (Rattus norvegicus [33]): 2.4 m equiv | Excretion (Rattus norvegicus [34]): 2.7 m equiv | Excretion (Rattus norvegicus [35]): 15.8 mL | Excretion (Rattus norvegicus [36]): 0.7 m equiv and 0.6 m equiv | Excretion (Rattus norvegicus [37]): 7.8 mL | Excretion (Rattus norvegicus [38]): 3 m equiv | Excretion (Rattus norvegicus [39]): 0.6 m equiv

O=C1NC(c2cccnc2)Nc2ncccc21 (centres undefined)
Excretion (Rattus norvegicus [1]): 2.8 m equiv | Excretion (Rattus norvegicus [19]): 1.1 m equiv | Excretion (Rattus norvegicus [40]): 8 mL | Control (Rattus norvegicus [2]): 221% | Excretion (Rattus norvegicus [20]): 3 mL | Excretion (Rattus norvegicus [41]): 2.6 m equiv | Excretion (Rattus norvegicus [42]): 19.6 mL | Excretion (Rattus norvegicus [22]): 4.4 mL | Excretion (Rattus norvegicus [43]): 6 mL | Excretion (Rattus norvegicus [4]): 0.6 m equiv | Excretion (Rattus norvegicus [44]): 21 mL | Control (Rattus norvegicus [12]): 185% | Excretion (Rattus norvegicus [25]): 0.4 m equiv | Excretion (Rattus norvegicus [26]): 0.6 m equiv | Excretion (Rattus norvegicus [27]): 10.4 mL | Excretion (Rattus norvegicus [28]): 0.4 m equiv | Excretion (Rattus norvegicus [29]): 7.6 mL | Excretion (Rattus norvegicus [30]): 1.3 m equiv | Excretion (Rattus norvegicus [31]): 20.1 mL | Excretion (Rattus norvegicus [32]): 2.2 m equiv | Excretion (Rattus norvegicus [45]): 2.6 m equiv | Control (Rattus norvegicus [13]): 220% | Excretion (Rattus norvegicus [6]): 2.5 m equiv | Excretion (Rattus norvegicus [33]): 1.4 m equiv | Excretion (Rattus norvegicus [46]): 1.6 m equiv | Excretion (Rattus norvegicus [35]): 8.1 mL | Excretion (Rattus norvegicus [47]): 0.4 m equiv | Excretion (Rattus norvegicus [38]): 2.6 m equiv

CC(C)c1ccc(C2NC(=O)c3cccnc3N2)cc1 (centres undefined)
Excretion (Rattus norvegicus [1]): 1.6 m equiv | Control (Rattus norvegicus [2]): 137% | Excretion (Rattus norvegicus [3]): 1.3 m equiv and 0.6 m equiv | Excretion (Rattus norvegicus [4]): 0.6 m equiv | Excretion (Rattus norvegicus [5]): 1.4 m equiv | Excretion (Rattus norvegicus [6]): 1.5 m equiv | Control (Rattus norvegicus [7]): 114%

O=C1NC(c2ccccc2)Nc2ncccc21 (centres undefined)
Excretion (Rattus norvegicus [1]): 1.4 m equiv | Control (Rattus norvegicus [2]): 114% | Excretion (Rattus norvegicus [4]): 0.5 m equiv | Excretion (Rattus norvegicus [5]): 1.8 m equiv | Excretion (Rattus norvegicus [6]): 1.3 m equiv | Control (Rattus norvegicus [7]): 146%
